Measured values published in ChEMBL document CHEMBL2417486, “Exploring natural product chemistry and biology with multicomponent reactions. 5. Discovery of a novel tubulin-targeting scaffold derived from the rigidin family of marine alkaloids” (J Med Chem, 2013).
Values after ≈ are worked out from the molar mass of the structure shown. Active and inactive are the calls of the source. The rule behind the calls is not given here.

Experiments:
HeLa [1] = experiment: Growth inhibition of human HeLa cells after 48 hrs by MTT assay; format: functional
Procedure, shortened: (§1)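 Cells seeded at 4 × 10^3 per well, grown 24 h, then treated 48 h at 0.004–100 µM from 100 or 25 mM DMSO stocks. Controls were 0.1% DMSO and phenyl arsine oxide. MTT (5 mg/mL) added for 2 h, formazan dissolved in DMSO, A490 read. […] HeLa/MCF-7 in DMEM, MES-SA lines in RPMI-1640, all with 10% FBS.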

MCF7 = experiment: Growth inhibition of human MCF7 cells after 48 hrs by MTT assay; format: functional; settings: MCF7, 48 h; procedure, shortened: as §1
HeLa [2] = experiment: Antimitotic activity in human HeLa cells assessed as mitotic microtubule organization at 1 to 10 nM after 3 hrs by Hoechst 33342 staining based inverted microscopic analysis; format: functional, cell-based
Procedure, shortened: (§2)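 HeLa cells grown in EMEM with 10% FBS, sodium pyruvate and sodium bicarbonate; treated 3 h with compound (DMSO stock prediluted in medium) or 0.1% DMSO carrier. Fixed in methanol at -20°C for 30 min, blocked in 3% BSA/PBS 1 h, mouse anti-tubulin plus rabbit anti-pericentrin overnight at 4 °C, Alexafluor secondaries, Hoechst 33342 for DNA; epifluorescence imaging with Apotome.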

[3] = Inhibition of bovine brain tubulin polymerization preincubated for 15 mins followed by GTP addition measured after 20 mins by turbidimetric analysis; design: species or system Bos taurus
Procedure, shortened: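 Bovine brain tubulin at 10 µM (1.0 mg/mL) in 0.8 M monosodium glutamate (pH 6.6 in 2 M stock) was preincubated with varying compound concentrations for 15 min at 30 °C, then cooled to 0 °C. After addition of 0.4 mM GTP, samples were warmed to 30 °C and assembly followed by turbidity at 350 nm.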

[4] = molecular target: T1, Tubulin beta (Homo sapiens) (UniProt P68371+Q9H4B7+Q13509+P04350+Q3ZCM7+P07437+Q13885+Q9BVA1+Q9BUF5+A6NNZ2); experiment: Inhibition of [3H] radiolabelled colchicine binding to tubulin beta (unknown origin) at 1 uM by DEAE-cellulose filter method; format: protein assay
[5] = Growth inhibition of human MES-SA cells after 48 hrs by MTT assay; format: functional; procedure, shortened: as §1
[6] = Growth inhibition of human doxorubicin-resistant MES-SA/Dx5 cells after 48 hrs by MTT assay; format: functional; settings: MES-SA/Dx5, 48 h
Procedure, shortened: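 Cells seeded at 4 × 10^3 per well, grown 24 h, then treated 48 h at 0.004–100 µM from 100 or 25 mM DMSO stocks. Controls were 0.1% DMSO and phenyl arsine oxide. MTT (5 mg/mL) added for 2 h, formazan dissolved in DMSO, A490 read.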

HeLa [7] = experiment: Antimitotic activity in human HeLa cells assessed as disruption of mitotic microtubule organization at 10 to 100 nM after 3 hrs by Hoechst 33342 staining based inverted microscopic analysis; format: functional, cell-based; procedure, shortened: as §2
[8] = molecular target: T1, Tubulin beta (Homo sapiens); experiment: Inhibition of [3H] radiolabelled colchicine binding to tubulin beta (unknown origin) at 5 uM by DEAE-cellulose filter method; format: protein assay
A549 = experiment: Growth inhibition of human A549 cells after 48 hrs by MTT assay; format: functional; settings: A549, 48 h
B16-F10 = experiment: Growth inhibition of mouse B16F10 cells after 48 hrs by MTT assay; format: functional; settings: B16-F10, 48 h
HeLa [9] = experiment: Antimitotic activity in human HeLa cells assessed as effect on spindle length at 1 to 10 nM after 3 hrs by Hoechst 33342 staining based inverted microscopic analysis; format: functional, cell-based; procedure, shortened: as §2
SK-MEL-28 = experiment: Growth inhibition of human SK-MEL-28 cells after 48 hrs by MTT assay; format: functional; settings: SK-MEL-28, 48 h
[10] = Growth inhibition of human U373 cells after 48 hrs by MTT assay; format: functional, U-373MG ATCC; settings: U373 MG
[11] = Growth inhibition of human Hs683 cells after 48 hrs by MTT assay; format: functional; settings: Hs 683, 48 h
HeLa [12] = experiment: Antimitotic activity in human HeLa cells assessed as disruption of interphase microtubule organization at 10 to 100 nM after 3 hrs by Hoechst 33342 staining based inverted microscopic analysis; format: functional, cell-based; procedure, shortened: as §2
HeLa [13] = experiment: Antimitotic activity in human HeLa cells assessed as interphase microtubule organization at 1 to 10 nM after 3 hrs by Hoechst 33342 staining based inverted microscopic analysis; format: functional, cell-based; procedure, shortened: as §2
[14] = Aqueous solubility of the compound by spectrophotometric analysis; format: physicochemical
Procedure, shortened: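 Compound dispersed in ultrapure water at >0.5 mg/mL; supernatant centrifuged repeatedly until no pellet remained, then diluted 1:2 (solution:DMSO). Concentration read from absorbance at peak 335–336 nm against a calibration line made in 1:2 water/DMSO, and corrected for the DMSO dilution.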

[15] = Growth inhibition of human UM-SCC-10A cells after 48 hrs by MTT assay; format: functional; settings: UMSCC-10A
HeLa [16] = experiment: Cell cycle arrest in human HeLa cells assessed as accumulation at G2/M phase at 1 uM after 32 hrs using Vybrant Orange staining by flow cytometry relative to control; format: functional, cell-based
Procedure, shortened: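 HeLa cells at 70–80% confluence were seeded at 2 × 10^5 per well in DMEM/10% FBS with penicillin G and streptomycin, left to adhere overnight, then treated at 1 µM for 32 h (0.1% DMSO control). Washed, trypsinized, stained 30 min at 37 °C with 10 µM Vybrant Orange in medium, then analysed by flow cytometry for DNA content.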

[17] = Growth inhibition of human UM-SCC-10B cells after 48 hrs by MTT assay; format: functional
[18] = Growth inhibition of human UM-SCC-22A cells after 48 hrs by MTT assay; format: functional
UMSCC22B = experiment: Growth inhibition of human UM-SCC-22B cells after 48 hrs by MTT assay; format: functional

Structure (SMILES)	GI50 (HeLa [1]) [nM]	GI50 (MCF7) [nM]	further results
Nc1ncnc2[nH]c(C(=O)c3ccccc3)c(-c3cccs3)c12	28000	15000	–
O=C(c1ccccc1)c1[nH]c2[nH]cnc(=O)c2c1-c1ccccc1	35	40	Activity (HeLa [2]): inactive; IC50 [3]: 1200 nM; inhibition [4]: 58%; GI50 [5]: 30 nM; GI50 [6]: 70 nM; Activity (HeLa [7]): Active; inhibition [8]: 88%; GI50 (A549): 10 nM; GI50 (B16-F10): 20 nM; Activity (HeLa [9]): inactive; GI50 (SK-MEL-28): < 10 nM; GI50 [10]: < 10 nM; GI50 [11]: 10 nM; Activity (HeLa [12]): Active; Activity (HeLa [13]): inactive; solubility [14]: 10 µM (≈ 3.15 µg/mL)
COc1ccc(/C=C\c2cc(OC)c(OC)c(OC)c2)cc1O	–	–	inhibition [4]: 89%; inhibition [8]: 99%
COc1ccc(C(=O)c2[nH]c3ncnc(-c4ccc(OC)cc4)c3c2-c2ccc(OC)cc2)cc1	20000	8000	–
O=C(c1ccccc1)c1[nH]c2[nH]cnc(=O)c2c1-c1cccc(Br)n1	150	135	–
O=C(c1ccc(Br)cc1)c1[nH]c2[nH]cnc(=O)c2c1-c1cc(Br)cc(Br)c1	2200	600	–
O=C(c1ccccc1)c1[nH]c2[nH]cnc(=O)c2c1-c1cccc(F)c1	65	70	solubility [14]: 65 µM (≈ 21.7 µg/mL)
COc1ccc(-c2c(C(=O)c3ccccc3)[nH]c3[nH]c(=O)[nH]c(=O)c23)cc1	80000	14000	–
O=C(c1ccccc1)c1[nH]c2[nH]cnc(=O)c2c1-c1cccc(Br)c1	130	60	–
N#Cc1cccc(-c2c(C(=O)c3ccccc3)[nH]c3[nH]cnc(=O)c23)c1	190	250	–
COc1cc(-c2c(C(=O)c3ccc(O)cc3)[nH]c3[nH]c(=O)[nH]c(=O)c23)ccc1O	> 100000	> 100000	–
COc1cc(-c2c(C(=O)c3ccccc3)[nH]c3[nH]cnc(=O)c23)cc(I)c1OC	8200	40000	–
COc1ccc(-c2c(C(=O)c3ccccc3)[nH]c3ncnc(-c4ccccc4)c23)cc1	70000	75000	–
O=C(c1ccccc1)c1[nH]c2[nH]cnc(=O)c2c1-c1c(Cl)cccc1Cl	4900	2200	–
O=C(c1ccc(O)cc1)c1[nH]c2[nH]c(=O)[nH]c(=O)c2c1-c1ccc(O)cc1	> 100000	> 100000	–
Cc1ccc(-c2ncnc3[nH]c(C(=O)c4ccccc4)c(-c4cc(Br)cc(Br)c4)c23)cc1	9000	7000	–
O=C(c1ccc(F)cc1)c1[nH]c2[nH]cnc(=O)c2c1-c1cc(Br)cc(Br)c1	6300	800	–
O=C(c1ccc(O)cc1)c1[nH]c2[nH]cnc(=O)c2c1-c1ccc(O)cc1	4000	2800	–
COc1cc(-c2c(C(=O)c3ccc(F)cc3)[nH]c3[nH]c(=O)[nH]c(=O)c23)cc(OC)c1OC	> 100000	> 100000	–
Nc1ncnc2[nH]c(C(=O)c3ccccc3)c(-c3c(Cl)cccc3Cl)c12	> 100000	> 100000	–
COc1ccc(C(=O)c2[nH]c3[nH]cnc(=O)c3c2-c2cc(Br)cc(Br)c2)cc1	300	110	–
COc1cc(-c2c(C(=O)c3ccc(Br)cc3)[nH]c3[nH]c(=O)[nH]c(=O)c23)cc(OC)c1OC	> 100000	> 100000	–
N#Cc1cccc(-c2c(C(=O)c3ccc(OCc4ccccc4)cc3)[nH]c3ncnc(N)c23)c1	> 100000	> 100000	–
COc1ccc(C(=O)c2[nH]c3[nH]c(=O)[nH]c(=O)c3c2-c2ccc(OC)cc2)cc1	> 100000	> 100000	–

Structure (SMILES)	GI50 (HeLa [1]) [nM]	GI50 (MCF7) [nM]	further results
Nc1ncnc2[nH]c(C(=O)c3ccccc3)c(-c3cc(Br)cc(Br)c3)c12	> 100000	> 100000	–
O=C(c1ccc(O)cc1)c1[nH]c2[nH]cnc(=O)c2c1-c1cc(Br)cc(Br)c1	300	260	–
O=C(c1ccccc1)c1[nH]c2ncnc(-c3ccccc3)c2c1-c1cccnc1	45000	51000	–
O=C(c1ccccc1)c1[nH]c2[nH]cnc(=O)c2c1-c1cc(Br)cs1	43000	56000	–
COc1cc(C(=O)c2[nH]c3[nH]c(=O)[nH]c(=O)c3c2-c2ccc(O)c(OC)c2)ccc1O	> 100000	> 100000	–
O=C(c1ccc(OCc2ccccc2)cc1)c1[nH]c2[nH]cnc(=O)c2c1-c1cc(Br)cc(Br)c1	400	310	–
O=C(c1ccccc1)c1[nH]c2[nH]c(=S)[nH]c(=S)c2c1-c1cc(Br)cc(Br)c1	> 100000	> 100000	–
Nc1ncnc2[nH]c(C(=O)c3ccccc3)c(-c3ccccc3)c12	4400	3900	–
O=C(c1ccccc1)c1[nH]c2[nH]cnc(=O)c2c1-c1cccc(O)c1	860	1090	–
O=C(c1ccc(OCc2ccccc2)cc1)c1[nH]c2[nH]cnc(=O)c2c1-c1ccccc1	45	53	–
COc1cc(-c2c(C(=O)c3ccccc3)[nH]c3[nH]cnc(=O)c23)cc(Br)c1OC	7100	10000	–
COc1cc(-c2c(C(=O)c3ccc(O)cc3)[nH]c3[nH]cnc(=O)c23)ccc1O	5000	3000	–
COc1cc(C(=O)c2[nH]c3[nH]c(=O)[nH]c(=O)c3c2-c2cc(OC)c(OC)c(OC)c2)ccc1OCc1ccccc1	> 100000	> 100000	–
COc1ccc(C(=O)c2[nH]c3[nH]cnc(=O)c3c2-c2cc(OC)c(OC)c(OC)c2)cc1	> 100000	7000	–
O=C(c1ccccc1)c1[nH]c2[nH]cnc(=O)c2c1-c1cccc(Cl)c1	100	60	–
O=C(c1ccccc1)c1[nH]c2ncnc(-c3ccccc3)c2c1-c1cc(Br)cc(Br)c1	18000	10000	–
O=C(c1ccccc1)c1[nH]c2[nH]cnc(=O)c2c1-c1cccnc1	880	1260	–
Nc1ncnc2[nH]c(C(=O)c3ccccc3)c(-c3cncc(Br)c3)c12	> 100000	> 100000	–
O=C(c1ccccc1)c1[nH]c2[nH]c(=O)[nH]c(=O)c2c1-c1cc(Br)cc(Br)c1	71000	47000	–
COc1cc(C(=O)c2[nH]c3[nH]c(=O)[nH]c(=O)c3c2-c2ccc(O)cc2)ccc1O	> 100000	> 100000	–
O=C(c1ccccc1)c1[nH]c2[nH]cnc(=O)c2c1-c1cncc(Br)c1	80	87	GI50 [15]: 90 nM; Activity (HeLa [16]): Active; GI50 [17]: 130 nM; GI50 (A549): 20 nM; GI50 (B16-F10): 40 nM; GI50 [18]: 120 nM; GI50 (SK-MEL-28): 20 nM; GI50 [10]: 30 nM; GI50 [11]: 20 nM; GI50 (UMSCC22B): 20 nM; solubility [14]: 30 µM (≈ 11.9 µg/mL)
O=C(c1ccccc1)c1[nH]c2[nH]cnc(=O)c2c1-c1cccc(I)c1	200	150	–
O=C(c1ccc(O)cc1)c1[nH]c2[nH]cnc(=O)c2c1-c1ccccc1	400	300	–
COc1cc(-c2c(C(=O)c3ccccc3)[nH]c3[nH]cnc(=O)c23)cc(OC)c1OC	48000	33000	–
